Test results reported in PMC7231760 (International Journal of Nanomedicine, 2020).

Legend:
[1] = target: HCV NS3 helicase (Hepatitis C virus genotype 1a, UniProt P27958); test: Anti-HCV NS3 helicase assay; format: biochemical
In short: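 Test samples were dissolved in DMSO; thioflavin S or 0.8% DMSO served as controls. ATP was added from a 5 mM solution. Fluorescence was read at t0 and after 1 h at 25°C. Ratio_RFU = RFU_t60/RFU_t0, and percent inhibition was calculated.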

[2] = target: HCV NS3 protease (Hepatitis C virus, UniProt P27958); test: Anti-HCV NS3 protease assay; format: biochemical; conditions: SNPs of total extract and petroleum ether fraction, controls (Table 2)
Chain of HCV NS3 protease (P27958 1027-1657): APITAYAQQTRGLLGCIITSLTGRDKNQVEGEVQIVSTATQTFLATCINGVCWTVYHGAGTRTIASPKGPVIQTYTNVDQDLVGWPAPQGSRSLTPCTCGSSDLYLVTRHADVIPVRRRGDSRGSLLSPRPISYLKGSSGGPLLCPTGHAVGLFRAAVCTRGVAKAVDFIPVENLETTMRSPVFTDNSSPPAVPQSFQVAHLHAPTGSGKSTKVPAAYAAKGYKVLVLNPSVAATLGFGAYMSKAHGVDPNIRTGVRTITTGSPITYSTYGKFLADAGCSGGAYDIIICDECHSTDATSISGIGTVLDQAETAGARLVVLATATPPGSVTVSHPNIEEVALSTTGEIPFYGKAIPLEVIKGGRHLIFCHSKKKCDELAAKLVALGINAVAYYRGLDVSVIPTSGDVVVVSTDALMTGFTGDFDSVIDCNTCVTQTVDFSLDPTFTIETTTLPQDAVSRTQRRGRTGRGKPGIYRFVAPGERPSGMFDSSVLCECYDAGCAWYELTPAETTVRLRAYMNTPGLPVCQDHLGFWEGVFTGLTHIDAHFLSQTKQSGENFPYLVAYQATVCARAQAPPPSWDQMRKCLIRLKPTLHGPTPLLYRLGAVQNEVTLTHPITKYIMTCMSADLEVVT

Chain of HCV NS3 helicase (P27958 1192-1657 limits assumed): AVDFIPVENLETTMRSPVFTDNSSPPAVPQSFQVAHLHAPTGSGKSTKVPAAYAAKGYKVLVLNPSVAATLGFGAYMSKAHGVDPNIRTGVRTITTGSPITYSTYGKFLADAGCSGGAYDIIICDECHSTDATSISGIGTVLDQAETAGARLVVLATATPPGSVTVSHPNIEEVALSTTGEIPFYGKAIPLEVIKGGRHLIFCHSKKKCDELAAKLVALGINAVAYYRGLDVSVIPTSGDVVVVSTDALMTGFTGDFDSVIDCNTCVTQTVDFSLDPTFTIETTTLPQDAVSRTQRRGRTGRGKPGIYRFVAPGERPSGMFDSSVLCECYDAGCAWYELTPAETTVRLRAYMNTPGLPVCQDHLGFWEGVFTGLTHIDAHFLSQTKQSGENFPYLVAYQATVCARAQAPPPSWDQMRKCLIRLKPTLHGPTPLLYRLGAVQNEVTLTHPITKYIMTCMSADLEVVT

In the case of O=[N+]([O-])[O-].[Ag+] [AgNO3], the “IC50 NS3 Helicase” value ([1]; SNPs of total extract and petroleum ether fraction, controls (Table 2)) is reported as 77.72 ± 4.57 µg/mL and the “IC50 NS3 Protease” value [2] is reported as 52.67 ± 0.33 µg/mL.

In the case of NC(=O)c1ncn([C@@H]2O[C@H](CO)[C@@H](O)[C@H]2O)n1 [Ribavirin], the IC50 [1] is reported as 19.1 µM.
